What all share (assay type): functional
The subject of test [1] is Plasmodium berghei. Nature of the test: Antimalarial activity as parasitaemia after 14 days against Plasmodium berghei NK65 infected JCL-ICR mice (Mus musculus) at 100 mg/kg. The gist of the method: (§1)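 Female mice aged 4–5 weeks, 5 per group, were infected ip on day 0 with 0.2 mL of 1:100 donor blood in saline (3.3×10^6 parasitized erythrocytes). 100 mg/kg was given twice, at 2 and 48 h post-infection, in 5% gum arabic/saline (solids) or corn oil (oils). Tail-blood thin smears on days 3, 7 and 14 were methanol-fixed and Giemsa-stained (2%, 2 h). % infected erythrocytes was counted microscopically.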

Test [2] has as its system Plasmodium berghei. Nature of the test: Antimalarial activity as parasitaemia after 7 days against Plasmodium berghei NK65 infected JCL-ICR mice (Mus musculus) at 100 mg/kg. The gist of the method: as §1
Test [3] concerns Mus musculus. The test is described as follows: Survival rate in Plasmodium berghei NK65 infected JCL-ICR mice (Mus musculus) at 100 mg/kg body weight after 14 days. The settings on record: 336 h. The gist of the method:
(§2)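 Female JCL-ICR mice (4–5 weeks), 5 per group, were infected i.p. on day 0 with 0.2 mL of a 1:100 saline dilution of donor-mouse blood (3.3×10^6 parasitized erythrocytes). Triazenes were dosed at 100 mg/kg in 5% gum arabic or corn oil, and chloroquine at 50 mg/kg, twice, at 2 and 48 h post-infection. Controls got 5% gum arabic. Mice were monitored daily, with survival rate at day 14.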

For test [4], the system named is Plasmodium berghei. The test is described as follows: Antimalarial activity as parasitaemia after 3 days against Plasmodium berghei NK65 infected JCL-ICR mice (Mus musculus) at 100 mg/kg. The gist of the method:
as §1

In test [5] the test system is Mus musculus. Nature of the test: Survival rate in Plasmodium berghei NK65 infected JCL-ICR mice (Mus musculus) at 50 mg/kg body weight after 14 days. The settings on record: 336 h. The gist of the method:
as §2

Test [6] deals with Plasmodium berghei. The test is described as follows: Antimalarial activity as parasitaemia after 14 days against Plasmodium berghei NK65 infected JCL-ICR mice (Mus musculus) at 50 mg/kg. An outline of the steps:
(§3)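 Chloroquine reference arm: 5 female mice aged 4–5 weeks per group, infected ip on day 0 with 0.2 mL of 1:100 diluted donor blood (3.3×10^6 parasitized erythrocytes). 50 mg/kg was given at 2 and 48 h post-infection. On days 7 and 14, tail-blood smears were methanol-fixed and stained with 2% Giemsa for 2 h, and % parasitized erythrocytes was scored by microscopy.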

In test [7] the test system is Plasmodium berghei. Nature of the test: Antimalarial activity as parasitaemia after 7 days against Plasmodium berghei NK65 infected JCL-ICR mice (Mus musculus) at 50 mg/kg. The gist of the method: as §3

Molecules are shown by their SMILES.

For the molecule `Cc1cc(C)c(/N=N/N(C)C)c(C)c1`, the Activity in the test with Plasmodium berghei [1] came to 73.3%; in the test with Plasmodium berghei [2], 12.4%; in the test with Plasmodium berghei [4], 4.4%. In the test with Mus musculus [3], this molecule displayed a survival at 100 mg/kg of 40%.

Turning to `FC(F)(F)c1ccc(/N=N/N2CCCC2)cc1`, the figures for the Activity in the test with Plasmodium berghei [2] and in the test with Plasmodium berghei [4] were 66.3% and 2.9%, respectively. Also, in the test on Mus musculus [3], the survival at 100 mg/kg turned out to be 0%.

As for `CN(C)/N=N/c1ccc(F)cc1`, the Activity worked out at 60.4% in the test with Plasmodium berghei [1], 53.5% with Plasmodium berghei [2] and 1.7% with Plasmodium berghei [4]. Further, in the test on Mus musculus [3], the survival at 100 mg/kg was 20%.

For the molecule `CN(C)/N=N/c1ccc(Cl)cc1`, the Activity in the test on Plasmodium berghei [1] is reported as 62.5%; with Plasmodium berghei [2], 27%; in the test on Plasmodium berghei [4], 4.8%. The survival at 100 mg/kg with Mus musculus [3] was found to be 60%.

Turning to `CN(C)/N=N/c1ccc(C(F)(F)F)cc1`, the Activity came to 67.9% in the test with Plasmodium berghei [1], 17.6% with Plasmodium berghei [2] and 4.8% with Plasmodium berghei [4]. The same molecule registered a survival at 100 mg/kg with Mus musculus [3] of 80%.

Consider `Cc1cccc(C)c1/N=N/N1CCCC1`, for which the figures for the Activity in the test with Plasmodium berghei [1], with Plasmodium berghei [2] and with Plasmodium berghei [4] were 81.7%, 54.6% and 5.6%, respectively. Besides, the survival at 100 mg/kg in the test on Mus musculus [3] worked out at 40%.

Consider `Cc1cc(C)c(/N=N/N2CCCCC2)c(C)c1`, for which the Activity with Plasmodium berghei [2] is reported as 76.4%; with Plasmodium berghei [4], 4.2%. The survival at 100 mg/kg in the test with Mus musculus [3] came out at 0%.

`Cc1cccc(C)c1/N=N/N1CCCCC1`: the Activity with Plasmodium berghei [2] is given as 76.4%; in the test with Plasmodium berghei [4], 4.2%. In addition, in the test with Mus musculus [3], the survival at 100 mg/kg came to 0%.

Turning to `Cc1cccc(C)c1/N=N/N(C)C`, the results for the Activity with Plasmodium berghei [2] and in the test on Plasmodium berghei [4] were 53.9% and 1.7%, respectively. In addition, in the test on Mus musculus [3], the survival at 100 mg/kg turned out to be 0%.

In turn, `CCN(CC)CCCC(C)Nc1ccnc2cc(Cl)ccc12` (configuration not stated) [CHLOROQUINE] showed a survival at 50 mg/kg in the test with Mus musculus [5] of 100%. In addition, the results for the Activity in the test on Plasmodium berghei [6] and in the test with Plasmodium berghei [7] were 8.5% and under 1%, respectively.

As for `Cc1cc(C)c(/N=N/N2CCCC2)c(C)c1`, the Activity stood at 74.6% in the test on Plasmodium berghei [1], 38.5% with Plasmodium berghei [2] and 4.1% with Plasmodium berghei [4]. Further, in the test with Mus musculus [3], the survival at 100 mg/kg was 60%.

For `FC(F)(F)c1ccc(/N=N/N2CCCCC2)cc1`, the Activity amounted to 44.6% in the test on Plasmodium berghei [2] and 2.3% in the test on Plasmodium berghei [4]. The molecule further gave a survival at 100 mg/kg with Mus musculus [3] of 0%.

For the origin of these results see ChEMBL document CHEMBL1143020, “Antimalarial activity of 1-aryl-3,3-dialkyltriazenes” (2007).
